# Measurements reported in ChEMBL document CHEMBL3877293, “Synthesis and Antineoplastic Evaluation of Novel Unsymmetrical 1,3,4-Oxadiazoles” (J Med Chem, 2016).
# pIC50: −log10 of the molar value. Calls of active or inactive are those of the source. The rule behind the calls is not given here.
# Columns and labels:
# [1] = Antiproliferative activity against human A549 cells after 72 hrs by XTT assay; format: functional, cell-based; conditions: A549, 72 h
# Outline: (§1)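 Cells plated at 1500–2000 per well by doubling time, treated after 24 h with a concentration series in six triplicate wells, and incubated 72 h without a medium change. XTT reagent was then added for 4 h at 37 °C and absorbance read at 490 nm. IC50 is the concentration halving absorbance versus untreated cells. Experiments run in triplicate.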
# MCF7 [2] = experiment: Selectivity ratio of IC50 for human MCF7 cells to IC50 for human T98G cells; format: functional
# Outline: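 XTT viability: 1500–2000 cells/well plated by doubling time; compounds added after 24 h, then 72 h further culture without medium change. XTT reagent 4 h at 37 °C, absorbance read at 490 nm. IC50 is the concentration halving absorbance versus untreated cells; triplicate experiments. Ratio is MCF7 IC50 divided by IC50 in the named line.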
# [3] = Antiproliferative activity against human MRC5 cells after 72 hrs by XTT assay; format: cell-based; conditions: MRC5, 72 h; outline: as §1
# HeLa = experiment: Cytotoxicity against human HeLa cells assessed as inhibition of colony formation after 2 weeks by crystal violet staining based assay; format: functional, cell-based
# Outline: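 HeLa seeded at 100-200 cells/well in six-well plates and treated with 0.3 or 0.03 μM compound (DMSO control). Medium with compound changed every 3 days for about two weeks, until control colonies were visible. Colonies fixed and stained with 6.0% glutaraldehyde/0.5% crystal violet for 30 min, then counted against control. Done in triplicate.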
# [4] = Cell cycle arrest in human HeLa cells assessed as G1 phase accumulation at 1 uM after 8 hrs by propidium iodide staining based flow cytometry (reference value: 62.7%); format: functional
# [5] = Cell cycle arrest in human MCF7 cells assessed as G2/M phase accumulation at 1 uM after 24 hrs by propidium iodide staining based flow cytometry (reference value: 24.2 +/- 1.62%); format: functional
# [6] = Cell cycle arrest in human RD cells assessed as G2/M phase accumulation at 1 uM after 24 hrs by propidium iodide staining based flow cytometry (reference value: 28.9 +/- 1.93%); format: functional
# [7] = Cell cycle arrest in human T98G cells assessed as S phase accumulation at 1 uM after 24 hrs by propidium iodide staining based flow cytometry (reference value: 5.1 +/- 0.82%); format: functional
# [8] = Cell cycle arrest in human A549 cells assessed as subG1 phase accumulation at 1 uM after 24 hrs by propidium iodide staining based flow cytometry relative to DMSO control; format: functional
# [9] = Cell cycle arrest in human A549 cells assessed as G1 phase accumulation at 1 uM after 24 hrs by propidium iodide staining based flow cytometry (reference value: 65.4 +/- 1.84%); format: functional
# [10] = Cell cycle arrest in human A549 cells assessed as S phase accumulation at 1 uM after 24 hrs by propidium iodide staining based flow cytometry (reference value: 7.6 +/- 0.63%); format: functional
# [11] = Cell cycle arrest in human A549 cells assessed as G2/M phase accumulation at 1 uM after 24 hrs by propidium iodide staining based flow cytometry (reference value: 27 +/- 1.32%); format: functional
# [12] = Cell cycle arrest in human PC3 cells assessed as G1 phase accumulation at 1 uM after 24 hrs by propidium iodide staining based flow cytometry (reference value: 67 +/- 1.47%); format: functional; conditions: PC-3
# [13] = Cell cycle arrest in human NB-1 cells assessed as G2/M phase accumulation at 1 uM after 24 hrs by propidium iodide staining based flow cytometry (reference value: 21.2%); conditions: nb1, 24 h
# [14] = Cell cycle arrest in human NB-1 cells assessed as G2/M phase accumulation at 1 uM after 48 hrs by propidium iodide staining based flow cytometry (reference value: 12.4%); conditions: nb1, 48 h
# [15] = Cell cycle arrest in human NB1 hTERT cells assessed as S phase accumulation at 1 uM after 24 hrs by propidium iodide staining based flow cytometry (reference value: 11.8%); format: functional
# [16] = Cell cycle arrest in human NB1 hTERT cells assessed as G2/M phase accumulation at 1 uM after 48 hrs by propidium iodide staining based flow cytometry (reference value: 27.2%); format: functional
# [17] = Cell cycle arrest in human NB1 hTERT cells assessed as G1 phase accumulation at 1 uM after 72 hrs by propidium iodide staining based flow cytometry (reference value: 72.5%); format: functional
# [18] = Cell cycle arrest in human NB1 hTERT cells assessed as S phase accumulation at 1 uM after 72 hrs by propidium iodide staining based flow cytometry (reference value: 3.6%); format: functional
# [19] = Disruption of beta-tubulin network in human MCF7 cells assessed as uneven distribution around nuclei at 1 uM after 24 hrs by DAPI staining based immunofluorescence microscopic analysis; format: cell-based
# Outline: (§2)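 Cells seeded on glass coverslips (1 x 10^5/well), treated 24 h, fixed in 4% paraformaldehyde 15 min, permeabilized with 0.5% Triton X-100, blocked in 5% BSA/PBS, stained overnight at 4 °C with anti-β-tubulin (1:200) then fluorescent secondary antibody; nuclei counterstained with DAPI; microtubule organization and nuclear morphology examined by fluorescence microscopy.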
# MCF7 [20] = experiment: Disruption of beta-tubulin network in human MCF7 cells assessed as induction of micronucleated cells at 1 uM after 24 hrs by DAPI staining based immunofluorescence microscopic analysis; format: cell-based; outline: as §2
# A549 [21] = experiment: Induction of apoptosis in human A549 cells assessed as early apoptotic cells at 5 uM after 72 hrs by Annexin-V FITC/propidium iodide staining based flow cytometry (reference value: 1.3%); format: functional
# A549 [22] = experiment: Induction of apoptosis in human A549 cells assessed as necrotic cells at 5 uM after 72 hrs by Annexin-V FITC/propidium iodide staining based flow cytometry (reference value: 1.6%); format: functional
# [23] = Induction of apoptosis in human NB1 hTERT cells assessed as early apoptotic cells at 5 uM after 72 hrs by Annexin-V FITC/propidium iodide staining based flow cytometry (reference value: 0.6%); format: functional
# [24] = Induction of apoptosis in human NB1 hTERT cells assessed as necrotic cells at 5 uM after 72 hrs by Annexin-V FITC/propidium iodide staining based flow cytometry (reference value: 1.6%); format: functional
smiles,measurement,setting,value
Cc1[nH]c2c(c1-c1nnc(-c3ccccc3)o1)Cc1ccccc1-2,pIC50,[1],6.62
same,Ratio IC50,MCF7 [2],28 - 34
same,pIC50,[3],6.72
same,inhibition,HeLa,Dose-dependent effect
same,Activity,[4],32.5%
same,Activity,[5],59.5 to 78.1%
same,Activity,[6],46.4%
same,Activity,[7],6.2%
same,Activity,[8],13.8%
same,Activity,[9],11.4%
same,Activity,[10],9.5%
same,Activity,[11],65.3%
same,Activity,[12],23.3%
same,Activity,[13],23.8%
same,Activity,[14],15%
same,Activity,[15],12.3%
same,Activity,[16],23.1%
same,Activity,[17],45.6%
same,Activity,[18],8.3%
same,Activity,[19],Active
same,Activity,MCF7 [20],Active
same,Activity,A549 [21],11%
same,Activity,A549 [22],4.6%
same,Activity,[23],3.8%
same,Activity,[24],2.1%
